Reference: ChEMBL document CHEMBL1152649, “Synthesis, cytotoxicity and human telomerase inhibition activities of a series of 1,2-heteroannelated anthraquinones and anthra[1,2-d]imidazole-6,11-dione homologues” (2009)

Key:
[1] = Growth inhibition of human Hs 578T cells; type: functional
In short: (§1)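 NCI 60 cancer cell line screen run per the Developmental Therapeutics Program protocol. Dose–response curves were plotted against log10 drug concentration for each cell line within its subpanel, and mean graph midpoint values were calculated.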

[2] = tested on: T47D; experiment: Growth inhibition of human T47D cells; type: functional
In short: (§2)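 Assayed in the NCI 60 human cancer cell line panel under the Developmental Therapeutics Program protocol. For each line, dose–response curves were plotted against log10 drug concentration. In the one-dose screen at 10^-5 M, growth was given as percent of untreated control cells, and mean graph midpoint values were averaged.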

[3] = Cytotoxicity against human H1299 cells at 1 uM after 48 hrs by MTT assay; type: functional; conditions: NCI-H1299, 48 h
In short: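 H1299 non-small cell lung cancer cells were grown in RPMI 1640 with 10% FBS, penicillin and streptomycin at 37 °C under 5% CO2. About 2 × 10³ cells per well were seeded and left 24 h. Compounds were dissolved fresh in DMSO, diluted into complete medium and applied for 48 h. MTT was then added for 4 h at 37 °C, followed by lysis buffer (20% SDS, 50% DMF) for 16 h, and absorbance was read at 550 nm.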

[4] = tested on: HOP-62; experiment: Antiproliferative activity against human HOP62 cells assessed as cell growth at 10 uM; type: functional; conditions: read-out: Activity
In short: (§3)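 NCI 60 cell line panel, single-dose screen (10^-5 M) run by the developmental therapeutics program protocol. Results are given as growth percent of treated cells relative to untreated control cells for each line.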

[5] = tested on: SW-620; experiment: Antiproliferative activity against human SW620 cells assessed as cell growth at 10 uM; type: functional; conditions: read-out: Activity
In short: (§4)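 NCI 60 cell line panel, single dose (10^-5 M), run per the Developmental Therapeutics Program protocol (one dose mean graph). Each result is the growth percentage of treated cells relative to untreated control cells.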

[6] = tested on: MDA-MB-435; experiment: Antiproliferative activity against human MDA-MB-435 cells assessed as cell growth at 10 uM; type: functional; conditions: read-out: Activity; in short: as §3
[7] = tested on: MDA-MB-468; experiment: Antiproliferative activity against human MDA-MB-468 cells assessed as cell growth at 10 uM; type: functional; conditions: read-out: Activity; in short: as §3
[8] = tested on: HL-60(TB); experiment: Antiproliferative activity against human HL-60(TB) cells assessed as cell growth at 10 uM; type: functional; conditions: read-out: Activity
In short: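 NCI Developmental Therapeutics Program 60-cell-line one-dose screen at 10^-5 M. Readout is growth percentage of treated cells relative to untreated control cells.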

[9] = tested on: K562; experiment: Antiproliferative activity against human K562 cells assessed as cell growth at 10 uM; type: functional; conditions: read-out: Activity; in short: as §3
[10] = tested on: SR; experiment: Antiproliferative activity against human SR cells assessed as cell growth at 10 uM; type: functional; conditions: read-out: Activity; in short: as §4
[11] = tested on: A498; experiment: Antiproliferative activity against human A498 cells assessed as cell growth at 10 uM; type: functional; conditions: read-out: Activity; in short: as §3
[12] = tested on: SN12C; experiment: Antiproliferative activity against human SN12C cells assessed as cell growth at 10 uM; type: functional; conditions: read-out: Activity; in short: as §3
[13] = tested on: LOX IMVI; experiment: Antiproliferative activity against human LOXIMVI cells assessed as cell growth at 10 uM; type: functional; conditions: read-out: Activity; in short: as §3
[14] = tested on: Malme-3M; experiment: Antiproliferative activity against human MALME-3M cells assessed as cell growth at 10 uM; type: functional; conditions: read-out: Activity; in short: as §3
[15] = tested on: SF-539; experiment: Antiproliferative activity against human SF539 cells assessed as cell growth at 10 uM; type: functional; conditions: read-out: Activity; in short: as §3
[16] = tested on: SNB-19; experiment: Antiproliferative activity against human SNB19 cells assessed as cell growth at 10 uM; type: functional; conditions: read-out: Activity; in short: as §3
[17] = tested on: CCRF-CEM; experiment: Growth inhibition of human CCRF-CEM cells; type: functional; in short: as §1
[18] = tested on: HL-60(TB); experiment: Growth inhibition of human HL-60(TB) cells; type: functional
In short: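 NCI 60-cell-line panel run under the Developmental Therapeutics Program protocol. Dose-response curves are plotted against log10 drug concentration for each cell line within its subpanel, and GI50 is read from these curves.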

[19] = tested on: K562; experiment: Growth inhibition of human K562 cells; type: functional; in short: as §1
[20] = tested on: MOLT-4; experiment: Growth inhibition of human MOLT4 cells; type: functional; in short: as §1
[21] = Growth inhibition of human […] cells; type: functional; in short: as §2
[22] = tested on: A549; experiment: Growth inhibition of human A549 cells; type: functional; in short: as §1
[23] = tested on: EKVX; experiment: Growth inhibition of human EKVX cells; type: functional; in short: as §1
[24] = tested on: NCI-H23; experiment: Growth inhibition of human NCI-H23 cells; type: functional; in short: as §1
[25] = tested on: SW-620; experiment: Growth inhibition of human SW620 cells; type: functional; in short: as §2
[26] = tested on: SF-539; experiment: Growth inhibition of human SF539 cells; type: functional; in short: as §2
[27] = tested on: U-251; experiment: Growth inhibition of human U251 cells; type: functional; in short: as §2
[28] = tested on: SK-MEL-28; experiment: Growth inhibition of human SK-MEL-28 cells; type: functional; in short: as §2
[29] = tested on: OVCAR-3; experiment: Growth inhibition of human OVCAR-3 cells; type: functional; in short: as §1
[30] = tested on: OVCAR-4; experiment: Growth inhibition of human OVCAR4 cells; type: functional; in short: as §1
[31] = tested on: SK-OV-3; experiment: Growth inhibition of human SKOV3 cells; type: functional; in short: as §2
[32] = tested on: A498; experiment: Growth inhibition of human A498 cells; type: functional; in short: as §1
[33] = tested on: RXF 393; experiment: Growth inhibition of human RXF393 cells; type: functional; in short: as §2
[34] = tested on: TK-10; experiment: Growth inhibition of human TK10 cells; type: functional; in short: as §2
[35] = tested on: PC-3; experiment: Growth inhibition of human PC3 cells; type: functional; in short: as §2
[36] = tested on: NCI-H226; experiment: Antiproliferative activity against human NCI-H226 cells assessed as cell growth at 10 uM; type: functional; conditions: read-out: Activity; in short: as §3
[37] = tested on: HCT-15; experiment: Antiproliferative activity against human HCT15 cells assessed as cell growth at 10 uM; type: functional; conditions: read-out: Activity; in short: as §3
[38] = target: Telomerase reverse transcriptase (Homo sapiens) (UniProt O14746); experiment: Inhibition of TERT in human H1299 cells assessed as residual transcriptional activity at 100 uM after 24 hrs by SEAP reporter gene assay; values are per cent of control
Telomerase reverse transcriptase (Homo sapiens), sequence (O14746 whole entry): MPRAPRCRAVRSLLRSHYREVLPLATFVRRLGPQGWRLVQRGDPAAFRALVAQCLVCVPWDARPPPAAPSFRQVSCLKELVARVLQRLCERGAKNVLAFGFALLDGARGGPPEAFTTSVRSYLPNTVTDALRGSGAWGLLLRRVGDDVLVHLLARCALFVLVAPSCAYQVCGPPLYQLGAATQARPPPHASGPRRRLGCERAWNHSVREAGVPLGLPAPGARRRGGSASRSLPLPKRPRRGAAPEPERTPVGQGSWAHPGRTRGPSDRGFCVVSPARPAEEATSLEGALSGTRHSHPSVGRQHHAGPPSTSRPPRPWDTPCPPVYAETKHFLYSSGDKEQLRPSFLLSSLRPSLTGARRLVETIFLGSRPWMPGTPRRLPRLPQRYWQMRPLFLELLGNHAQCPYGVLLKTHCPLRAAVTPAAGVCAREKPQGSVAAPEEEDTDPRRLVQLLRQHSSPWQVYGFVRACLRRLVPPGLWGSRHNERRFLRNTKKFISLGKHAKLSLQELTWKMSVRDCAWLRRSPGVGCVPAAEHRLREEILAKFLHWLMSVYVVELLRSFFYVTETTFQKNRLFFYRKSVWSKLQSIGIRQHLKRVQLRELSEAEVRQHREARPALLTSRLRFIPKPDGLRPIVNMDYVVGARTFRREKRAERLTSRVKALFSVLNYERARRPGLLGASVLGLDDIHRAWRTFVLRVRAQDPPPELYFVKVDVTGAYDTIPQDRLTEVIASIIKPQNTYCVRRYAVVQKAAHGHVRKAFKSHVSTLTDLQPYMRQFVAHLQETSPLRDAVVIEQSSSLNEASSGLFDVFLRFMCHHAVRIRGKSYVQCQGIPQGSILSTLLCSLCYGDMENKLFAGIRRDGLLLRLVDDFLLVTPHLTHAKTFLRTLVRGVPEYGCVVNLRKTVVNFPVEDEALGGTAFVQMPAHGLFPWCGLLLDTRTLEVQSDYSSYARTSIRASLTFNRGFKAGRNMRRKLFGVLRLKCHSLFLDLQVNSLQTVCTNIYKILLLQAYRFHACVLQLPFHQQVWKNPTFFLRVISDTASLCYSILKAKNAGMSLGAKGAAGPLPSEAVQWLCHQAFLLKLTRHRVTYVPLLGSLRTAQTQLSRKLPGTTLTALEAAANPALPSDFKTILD

[39] = read-out: LC50 (the source's name)

O=C1c2ccccc2C(=O)c2c1ccc1nsnc21
GI50 [1]: 1.41 µM
LC50 [1]: 56 µM
TGI [1]: 5.02 µM
GI50 [2]: 1.39 µM
LC50 [2]: 8.27 µM
TGI [2]: 3.39 µM
viability at 1 µM [3]: 40%
growth at 10 µM [4]: -100%
growth at 10 µM [5]: 7.3%
growth at 10 µM [6]: -87.9%
growth at 10 µM [7]: -73.2%
growth at 10 µM [8]: -21.8%
growth at 10 µM [9]: 49.6%
growth at 10 µM [10]: 4.96%
growth at 10 µM [11]: 130%
growth at 10 µM [12]: -73.3%
growth at 10 µM [13]: -50.6%
growth at 10 µM [14]: -71.5%
growth at 10 µM [15]: -47.1%
growth at 10 µM [16]: 79%
GI50 [17]: 1.08 µM
TGI [17]: 4.1 µM
CC50 [17, 39]: > 100 µM
GI50 [18]: 0.16 µM
TGI [18]: 0.4 µM
CC50 [18, 39]: 0.99 µM
GI50 [19]: 1.92 µM
LC50 [19]: 41.2 µM
TGI [19]: 15.9 µM
GI50 [20]: 0.49 µM
TGI [20]: 1.84 µM
CC50 [20, 39]: 4.71 µM
GI50 [21]: 1.18 µM
TGI [21]: 3.46 µM
CC50 [21, 39]: > 100 µM
GI50 [22]: 14.7 µM
TGI [22]: 36.6 µM
CC50 [22, 39]: 91 µM
GI50 [23]: 1.55 µM
TGI [23]: 3.45 µM
CC50 [23, 39]: 7.66 µM
GI50 [24]: 1.44 µM
TGI [24]: 6.04 µM
CC50 [24, 39]: > 100 µM
GI50 [25]: 1.79 µM
TGI [25]: 3.5 µM
CC50 [25, 39]: 6.84 µM
GI50 [26]: 1.46 µM
TGI [26]: 2.94 µM
CC50 [26, 39]: 5.91 µM
GI50 [27]: 1.61 µM
TGI [27]: 2.96 µM
CC50 [27, 39]: 5.44 µM
GI50 [28]: 1.85 µM
TGI [28]: 3.38 µM
CC50 [28, 39]: 6.18 µM
GI50 [29]: 0.55 µM
TGI [29]: 2.46 µM
CC50 [29, 39]: 11.1 µM
GI50 [30]: 0.65 µM
TGI [30]: 2.17 µM
CC50 [30, 39]: 5.57 µM
GI50 [31]: 7.71 µM
TGI [31]: 22.5 µM
CC50 [31, 39]: 53.4 µM
GI50 [32]: 12.4 µM
TGI [32]: 25.4 µM
CC50 [32, 39]: 52 µM
GI50 [33]: 1.75 µM
TGI [33]: 4.4 µM
CC50 [33, 39]: 14.6 µM
GI50 [34]: 2.85 µM
TGI [34]: 10.9 µM
CC50 [34, 39]: 50.4 µM
GI50 [35]: 3.23 µM
TGI [35]: > 100 µM
CC50 [35, 39]: > 100 µM
growth at 10 µM [36]: 97.8%
growth at 10 µM [37]: 1.48%
residual activity [38]: 9%
